Laboratory results from ChEMBL document CHEMBL4673245, “Discovery of AZD9833, a Potent and Orally Bioavailable Selective Estrogen Receptor Degrader and Antagonist” (J Med Chem, 2020).
In brackets after ≈: the same amount, converted by molar mass.

Key:
[1] = Chemical stability of compound assessed as drug degradation in deuterated buffer at pH 7.4 measured for 8 days; format: physicochemical; conditions: pH 7.4, 192 h, time 8 day
[2] = Fraction unbound in human plasma by equilibrium dialysis method; format: ADME, cell-free
In short: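 Fraction unbound measured from DMSO stock by equilibrium dialysis in 10% human plasma.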

[3] = Oral bioavailability in rat at 1 mg/kg; format: ADME, organism-based; conditions: in vivo
In short: (§1)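 Rat PK: single IV dose 0.5 mg/kg and oral dose 1 mg/kg, formulated in 5% DMSO:95% hydroxypropyl-β-cyclodextrin (30% w/v), dosed at 1 mL/kg IV and 4 mL/kg PO.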

[4] = Half-life in mouse at 2 mg/kg, iv or 5 mg/kg, po; format: ADME, organism-based; conditions: in vivo
Cytochrome P450 3A4 = Cytochrome P450 3A4 (Homo sapiens, UniProt P08684); assay: Inhibition of CYP3A4 in human liver microsomes; format: ADME
Cytochrome P450 3A4, sequence (P08684 whole entry, canonical isoform): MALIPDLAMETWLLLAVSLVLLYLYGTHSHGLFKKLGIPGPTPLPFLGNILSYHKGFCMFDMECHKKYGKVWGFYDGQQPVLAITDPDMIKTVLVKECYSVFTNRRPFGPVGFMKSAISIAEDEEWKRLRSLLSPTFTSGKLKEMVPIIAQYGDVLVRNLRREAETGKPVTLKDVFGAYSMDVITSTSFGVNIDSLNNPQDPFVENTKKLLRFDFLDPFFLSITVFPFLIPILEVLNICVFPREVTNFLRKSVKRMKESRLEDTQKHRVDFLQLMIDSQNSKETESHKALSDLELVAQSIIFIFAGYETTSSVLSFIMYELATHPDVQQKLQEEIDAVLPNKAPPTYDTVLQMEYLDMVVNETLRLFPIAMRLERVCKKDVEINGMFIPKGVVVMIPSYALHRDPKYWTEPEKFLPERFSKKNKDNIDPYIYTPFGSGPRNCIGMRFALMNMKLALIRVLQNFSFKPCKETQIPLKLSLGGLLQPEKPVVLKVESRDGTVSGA
In short: (§2)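 High-throughput human liver microsome panel of five CYP isoforms; inhibition reported as IC50.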

[5] = Antitumor activity against human […] cells xenografted in CB17 SCID mouse assessed as tumor regression at 10 mg/kg, po administered daily via oral gavage for 21 days relative to control; format: functional, MCF7; conditions: time 21 day
[6] = In vivo antagonist activity at ERalpha in human MCF7 cells xenografted CB17 SCID mouse assessed as decrease in PR expression level at 50 mg/kg, po administered daily via oral gavage for 21 days measured 24 hrs post last dose by Western blot analysis relative to control; format: functional; parameters: scale not given: the % may be the effect or the level left; conditions: time 21 day
[7] = Chemical stability of compound assessed as drug degradation in deuterated buffer at pH 4 measured for 8 days; format: physicochemical; conditions: pH 4, 192 h, time 8 day
[8] = Clearance in mouse at 2 mg/kg, iv or 5 mg/kg, po relative to liver blood flow; format: ADME, organism-based; conditions: in vivo
[9] = Clearance in rat at 0.5 mg/kg, iv or 1 mg/kg, po; format: ADME, organism-based; conditions: in vivo; in short: as §1
[10] = Intrinsic clearance in mouse hepatocytes assessed per million cells; format: ADME, cell-based, Hepatocyte; conditions: read-out: CLH
In short: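 Compound added from DMSO stock to isolated hepatocytes diluted to 1x10⁶ cells/mL. Metabolic turnover rate is reported as intrinsic clearance in µl/min/10⁶ cells.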

Cytochrome P450 2D6 = Cytochrome P450 2D6 (Homo sapiens, UniProt P10635); assay: Inhibition of CYP2D6 in human liver microsomes; format: ADME; in short: as §2
Cytochrome P450 2D6, sequence (P10635 whole entry): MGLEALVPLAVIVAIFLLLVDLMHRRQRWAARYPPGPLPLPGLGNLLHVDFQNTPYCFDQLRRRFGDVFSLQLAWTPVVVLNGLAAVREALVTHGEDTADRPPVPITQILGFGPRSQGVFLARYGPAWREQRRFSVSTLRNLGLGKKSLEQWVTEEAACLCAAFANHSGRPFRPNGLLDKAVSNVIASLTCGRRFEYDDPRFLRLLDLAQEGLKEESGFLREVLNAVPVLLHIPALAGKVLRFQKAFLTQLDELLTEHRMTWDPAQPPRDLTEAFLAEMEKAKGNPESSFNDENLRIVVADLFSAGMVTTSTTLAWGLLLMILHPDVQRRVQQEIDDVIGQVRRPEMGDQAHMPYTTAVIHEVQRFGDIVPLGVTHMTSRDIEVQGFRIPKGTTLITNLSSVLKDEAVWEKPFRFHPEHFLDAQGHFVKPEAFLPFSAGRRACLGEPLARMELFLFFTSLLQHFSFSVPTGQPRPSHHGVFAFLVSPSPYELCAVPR

[11] = Chemical stability of compound assessed as drug degradation in buffer at pH 1 stored at 22 to 60 degreeC measured after 5 days; format: physicochemical; conditions: pH 1, 120 h, time 5 day
Cytochrome P450 2C9 = Cytochrome P450 2C9 (Homo sapiens, UniProt P11712); assay: Inhibition of CYP2C9 in human liver microsomes; format: ADME; in short: as §2
Cytochrome P450 2C9, sequence (P11712 whole entry): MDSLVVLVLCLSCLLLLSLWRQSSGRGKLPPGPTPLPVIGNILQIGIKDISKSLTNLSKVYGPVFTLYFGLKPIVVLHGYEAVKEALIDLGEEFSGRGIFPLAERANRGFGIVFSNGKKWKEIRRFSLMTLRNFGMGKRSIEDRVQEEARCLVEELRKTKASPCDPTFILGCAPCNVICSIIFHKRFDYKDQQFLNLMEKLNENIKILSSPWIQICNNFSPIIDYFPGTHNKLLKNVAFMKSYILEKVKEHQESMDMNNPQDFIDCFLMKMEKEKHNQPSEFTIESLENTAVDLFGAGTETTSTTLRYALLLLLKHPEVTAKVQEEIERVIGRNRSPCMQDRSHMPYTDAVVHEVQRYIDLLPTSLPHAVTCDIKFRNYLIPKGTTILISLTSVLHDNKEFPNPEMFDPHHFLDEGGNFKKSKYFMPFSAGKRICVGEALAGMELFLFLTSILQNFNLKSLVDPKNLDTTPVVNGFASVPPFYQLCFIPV

[12] = Dissociation constant, dibasic pKa of compound in 0.1 M potassium chloride in presence of piperidine by UV-vis spectroscopy; format: physicochemical
[13] = Antitumor activity against human […] cells xenografted in CB17 SCID mouse assessed as tumor growth inhibition at 50 mg/kg, po administered daily via oral gavage for 21 days relative to control; format: functional, MCF7; parameters: scale not given: the % may be the effect or the level left; conditions: time 21 day
[14] = Volume of distribution at steady state in mouse at 2 mg/kg, iv or 5 mg/kg, po; format: ADME, organism-based; conditions: in vivo, read-out: Vdss
[15] = Chemical stability of compound assessed as drug degradation in buffer at pH 7.4 stored at 22 to 60 degreeC measured after 5 days; format: physicochemical; conditions: pH 7.4, 120 h, time 5 day
[16] = Intrinsic clearance in rat hepatocytes assessed per million cells; format: ADME, cell-based, Hepatocyte; conditions: read-out: CLH
In short: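 Hepatocyte intrinsic clearance measured from DMSO stock in isolated hepatocytes diluted to 1x10⁶ cells/mL; rate expressed as µl/min/10⁶ cells.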

[17] = Stability of compound at 60 degC and 75% relative humidity assessed parent compound remaining measured 1 week using crystalline form of sample by chromatographic method; format: physicochemical; conditions: solid sample, time 1 weeks, read-out: Stabilty
MCF7 [18] = assay: Antitumor activity against human […] cells xenografted in CB17 SCID mouse assessed as decrease in tumor volume administered daily via oral gavage for 21 days; format: functional, cell-based; conditions: dose 0.5-50 mg/kg, time 21.0 day
MCF7 [19] = assay: Antiproliferative activity against human MCF7 cells harboring Y537S mutant assessed as reduction in cell viability incubated for 4 to 6 days by SYTOX Green dye based fluorescence assay; format: functional
[20] = In vivo antagonist activity at ERalpha in human MCF7 cells xenografted CB17 SCID mouse assessed as decrease in PR expression level at 10 mg/kg, po administered daily via oral gavage for 21 days measured 24 hrs post last dose by Western blot analysis relative to control; format: functional; parameters: scale not given: the % may be the effect or the level left; conditions: time 21 day
[21] = Stability of compound at 60 degC and ambient dry condition assessed parent compound remaining measured 2 weeks using amorphous form of sample by chromatographic method; format: physicochemical; conditions: solid sample, read-out: Stabilty
[22] = Stability of compound at 60 degC and 75% relative humidity assessed parent compound remaining measured 1 week using amorphous form of sample by chromatographic method; format: physicochemical; conditions: solid sample, time 1 weeks, read-out: Stabilty
[23] = Oral bioavailability in mouse at 5 mg/kg; format: ADME, organism-based; conditions: in vivo
[24] = Fraction unbound in mouse plasma; format: ADME, cell-free
[25] = biological target: T1, Estrogen receptor (Homo sapiens) (UniProt P03372); assay: Induction of ERalpha degradation in human MCF7 cells assessed as maximum degradation incubated for 18 to 24 hrs by Alexa fluor 488/Hoechst staining based immunofluorescence imaging analysis relative to fulvestrant; format: cell-based; conditions: time lower […], time upper […]
T1 sequence (whole entry): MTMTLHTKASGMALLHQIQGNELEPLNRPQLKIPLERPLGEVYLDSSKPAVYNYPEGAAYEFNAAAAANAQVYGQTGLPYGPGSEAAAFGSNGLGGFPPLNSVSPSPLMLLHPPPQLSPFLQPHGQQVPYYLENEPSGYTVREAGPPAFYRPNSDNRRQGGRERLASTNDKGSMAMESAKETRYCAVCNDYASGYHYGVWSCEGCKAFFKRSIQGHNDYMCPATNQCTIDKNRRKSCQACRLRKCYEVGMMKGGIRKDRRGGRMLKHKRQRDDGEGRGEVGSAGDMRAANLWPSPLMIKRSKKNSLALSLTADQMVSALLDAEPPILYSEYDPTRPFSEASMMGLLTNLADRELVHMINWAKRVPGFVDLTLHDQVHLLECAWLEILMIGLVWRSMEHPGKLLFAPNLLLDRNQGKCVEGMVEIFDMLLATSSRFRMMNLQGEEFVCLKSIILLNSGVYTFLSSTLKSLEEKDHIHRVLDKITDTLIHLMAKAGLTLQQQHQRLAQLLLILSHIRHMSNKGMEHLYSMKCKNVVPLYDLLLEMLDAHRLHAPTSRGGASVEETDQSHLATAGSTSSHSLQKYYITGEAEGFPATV

[26] = Stability of compound at 60 degC and ambient dry condition assessed parent compound remaining measured 2 weeks using crystalline form of sample by chromatographic method; format: physicochemical; conditions: solid sample, read-out: Stabilty
[27] = Fraction absorbed in rat at 0.5 mg/kg, iv or 1 mg/kg, po; format: ADME, organism-based; conditions: in vivo, read-out: Fabs; in short: as §1
[28] = Clearance in mouse at 2 mg/kg, iv or 5 mg/kg, po; format: ADME, organism-based; conditions: in vivo
[29] = Solubility of compound in phosphate buffer at pH 7.4 using crystalline form of sample; format: physicochemical
[30] = Fraction unbound in rat plasma; format: ADME, cell-free
Cytochrome P450 2C19 = Cytochrome P450 2C19 (Homo sapiens, UniProt P33261); assay: Inhibition of CYP2C19 in human liver microsomes; format: ADME; in short: as §2
Cytochrome P450 2C19, sequence (P33261 whole entry): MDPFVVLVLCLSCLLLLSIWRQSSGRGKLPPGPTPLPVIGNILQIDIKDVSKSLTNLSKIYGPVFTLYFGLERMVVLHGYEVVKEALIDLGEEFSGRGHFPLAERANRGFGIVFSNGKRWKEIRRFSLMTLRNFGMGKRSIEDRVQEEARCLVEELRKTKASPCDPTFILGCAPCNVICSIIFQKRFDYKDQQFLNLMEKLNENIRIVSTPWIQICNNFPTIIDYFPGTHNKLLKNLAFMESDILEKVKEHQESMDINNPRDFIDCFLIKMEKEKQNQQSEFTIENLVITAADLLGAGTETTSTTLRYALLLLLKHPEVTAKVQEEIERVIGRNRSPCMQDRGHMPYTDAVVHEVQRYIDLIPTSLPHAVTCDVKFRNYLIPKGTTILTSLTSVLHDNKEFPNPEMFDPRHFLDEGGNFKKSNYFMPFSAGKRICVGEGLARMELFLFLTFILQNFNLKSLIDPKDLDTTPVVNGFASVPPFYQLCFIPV

C[C@@H]1Cc2c(ccc3[nH]ncc23)[C@@H](c2ccc(NC3CN(CCCF)C3)cn2)N1CC(F)(F)F [CAMIZESTRANT]
Stabilty [1]: Stable
fraction unbound [2]: 0.23
bioavailability [3]: 19%
half-life [4]: 5.1 h
IC50 (Cytochrome P450 3A4): 2.2 µM
Activity [5]: 15%
Activity [6]: 6.3%
Stabilty [7]: Stable
CL [8]: 66%
clearance [9]: 73 mL/min/kg
hepatocyte CLint [10]: 18 µL/min/1e6 cells
IC50 (Cytochrome P450 2D6): 4.3 µM
Stabilty [11]: Unstable
IC50 (Cytochrome P450 2C9): > 30 µM
pKa [12]: 4.8
Activity [13]: 53%
Vd [14]: 9.2 L/kg
Stabilty [15]: Unstable
hepatocyte CLint [16]: 23 µL/min/1e6 cells
remaining at 168 h [17]: 99.5%
Activity (MCF7 [18]): Dose-dependent effect
IC50 (MCF7 [19]): 0.0251 µM
Activity [20]: 8.9%
remaining at 336 h [21]: 98.4%
remaining at 168 h [22]: 82.4%
bioavailability [23]: 16%
fraction unbound [24]: 0.23
Emax [25]: 99%
remaining at 336 h [26]: 99.4%
Fa [27]: > 95%
clearance [28]: 59 mL/min/kg
solubility thermodynamic [29]: 400 µg/mL (≈ 839 µM)
fraction unbound [30]: 0.26
IC50 (Cytochrome P450 2C19): > 30 µM
